Activity calls are given as the source filed them.
Key:
Mus musculus [1] = experiment: Neurotoxicity in CF1 albino mouse at 30 mg/kg, ip after 4 hrs by rotarod test; assay type: toxicity, organism-based; conditions: in vivo
How it was run: (§1)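 Rotarod neurotoxicity in male albino CF-1 mice dosed ip with compound suspended in 0.5% methylcellulose. Animal placed on a 1 inch diameter knurled plastic rod rotating at 6 rpm. Neurotoxicity scored when the animal falls off three times within 1 min. Readout is number of animals toxic/number tested at the stated time after dosing. TD50 with 95% confidence interval from the quantitative study.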

Mus musculus [2] = experiment: Neurotoxicity in CF1 albino mouse at 100 mg/kg, ip after 4 hrs by rotarod test; assay type: toxicity, organism-based; conditions: in vivo; how it was run: as §1
Mus musculus [3] = experiment: Neurotoxicity in CF1 albino mouse at 50 mg/kg, ip after 4 hrs by rotarod test; assay type: toxicity, organism-based; conditions: in vivo; how it was run: as §1
Mus musculus [4] = experiment: Anticonvulsant activity in CF1 albino mouse assessed as protection against maximal electroshock-induced seizure at 30 mg/kg, ip after 4 hrs; assay type: functional, organism-based
How it was run: (§2)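 Male CF-1 mice dosed ip as suspension in 0.5% methylcellulose. Corneal electrodes deliver 60 Hz alternating current, 50 mA for […], after a drop of 0.5% tetracaine HCl in 0.9% NaCl per eye. Protection means abolition of hindlimb tonic extension; scored as protected/tested, or ED50 with 95% confidence interval.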

Mus musculus [5] = experiment: Neurotoxicity in CF1 albino mouse at 50 mg/kg, ip after 2 hrs by rotarod test; assay type: toxicity, organism-based; conditions: in vivo; how it was run: as §1
Mus musculus [6] = experiment: Anticonvulsant activity in CF1 albino mouse assessed as protection against maximal electroshock-induced seizure at 100 mg/kg, ip after 4 hrs; assay type: functional, organism-based; how it was run: as §2
Mus musculus [7] = experiment: Neurotoxicity in CF1 albino mouse at 50 mg/kg, ip after 1 hr by rotarod test; assay type: toxicity, organism-based; conditions: in vivo; how it was run: as §1
Mus musculus [8] = experiment: Anticonvulsant activity in CF1 albino mouse assessed as protection against 6 Hz-psychomotor-induced seizure at 50 mg/kg, ip after 4 hrs; assay type: functional, organism-based
How it was run: (§3)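 Male CF-1 mice, ip suspension in 0.5% methylcellulose. Corneal stimulation 0.2 ms monopolar rectangular pulses at 6 Hz, 32 mA for 3 s via constant-current device; mice without minimal clonic phase seizure counted protected. Groups of four; read at 0.25, 0.5, 1, 2, 4 h; result as protected/tested.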

Mus musculus [9] = experiment: Neurotoxicity in CF1 albino mouse at 30 mg/kg, ip after 0.5 hrs by rotarod test; assay type: toxicity, organism-based; conditions: in vivo; how it was run: as §1
Mus musculus [10] = experiment: Neurotoxicity in CF1 albino mouse at 300 mg/kg, ip after 4 hrs by rotarod test; assay type: toxicity, organism-based; conditions: in vivo; how it was run: as §1
Mus musculus [11] = experiment: Anticonvulsant activity in CF1 albino mouse assessed as protection against subcutaneous pentetrazole-induced seizure at 100 mg/kg, ip after 4 hrs; assay type: functional, organism-based
How it was run: (§4)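 Male CF-1 mice, ip in 0.5% methylcellulose; pentetrazole at CD97 (85 mg/kg) injected subcutaneously in a loose fold of neck skin. Observed 30 min; absence of even a threshold seizure (single clonic spasm lasting at least 5 s) counted as protection. Scored protected/tested, or ED50.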

Mus musculus [12] = experiment: Anticonvulsant activity in CF1 albino mouse assessed as protection against maximal electroshock-induced seizure at 30 mg/kg, ip after 0.5 hrs; assay type: functional, organism-based; how it was run: as §2
Mus musculus [13] = experiment: Anticonvulsant activity in CF1 albino mouse assessed as protection against subcutaneous pentetrazole-induced seizure at 30 mg/kg, ip after 0.5 hrs; assay type: functional, organism-based; how it was run: as §4
Mus musculus [14] = experiment: Anticonvulsant activity in CF1 albino mouse assessed as protection against maximal electroshock-induced seizure at 3 mg/kg, ip after 0.5 hrs; assay type: functional, organism-based; how it was run: as §2
Mus musculus [15] = experiment: Anticonvulsant activity in CF1 albino mouse assessed as protection against maximal electroshock-induced seizure at 100 mg/kg, ip after 0.5 hrs; assay type: functional, organism-based; how it was run: as §2
Mus musculus [16] = experiment: Neurotoxicity in CF1 albino mouse at 10 mg/kg, ip after 0.5 hrs by rotarod test; assay type: toxicity, organism-based; conditions: in vivo
How it was run: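 Rotarod neurotoxicity in male CF-1 mice dosed ip as 0.5% methylcellulose suspension: mouse placed on 1 inch knurled rod rotating at 6 rpm; toxicity when the animal falls off three times within 1 min, with other signs noted. Scored as toxic/tested at 0.5 h and 4 h.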

Mus musculus [17] = experiment: Anticonvulsant activity in CF1 albino mouse assessed as protection against 6 Hz-psychomotor-induced seizure at 50 mg/kg, ip after 0.5 hrs; assay type: functional, organism-based; how it was run: as §3
Histamine H3 receptor = Histamine H3 receptor (Homo sapiens, UniProt Q9Y5N1); experiment: Displacement of [3H]-Nalpha-methylhistamine from human recombinant histamine H3 receptor expressed in HEK293 cells after 90 mins; assay type: cell-based
Histamine H3 receptor, sequence (Q9Y5N1 whole entry): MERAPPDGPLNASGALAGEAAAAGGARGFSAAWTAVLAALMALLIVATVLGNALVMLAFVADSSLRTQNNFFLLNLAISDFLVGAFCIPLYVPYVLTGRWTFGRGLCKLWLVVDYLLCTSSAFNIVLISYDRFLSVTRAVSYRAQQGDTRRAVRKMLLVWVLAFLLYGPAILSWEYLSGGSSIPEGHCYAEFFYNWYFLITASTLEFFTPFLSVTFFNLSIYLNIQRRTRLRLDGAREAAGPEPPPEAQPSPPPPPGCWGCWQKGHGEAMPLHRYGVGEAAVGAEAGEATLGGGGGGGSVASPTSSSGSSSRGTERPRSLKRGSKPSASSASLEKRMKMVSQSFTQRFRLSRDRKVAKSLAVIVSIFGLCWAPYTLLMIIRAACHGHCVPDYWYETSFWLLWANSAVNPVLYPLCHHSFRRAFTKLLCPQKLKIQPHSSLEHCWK

Mus musculus [18] = experiment: Neurotoxicity in CF1 albino mouse assessed as unable to grasp rotarod and death at 100 mg/kg, ip after 0.5 hrs by rotarod test; assay type: toxicity, organism-based; conditions: in vivo
How it was run: (§5)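 Male albino CF-1 mice dosed ip with compound suspended in 0.5% methylcellulose, then placed on a 1-inch knurled plastic rod turning at 6 rpm. A fall three times within 1 min counted as neurotoxicity. Observations were made at 0.5 h and 4 h after dosing. Result given as animals showing toxicity per animals tested, with the kind of toxicity recorded.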

Mus musculus [19] = experiment: Anticonvulsant activity in CF1 albino mouse assessed as protection against subcutaneous pentetrazole-induced seizure at 30 mg/kg, ip after 4 hrs; assay type: functional, organism-based; how it was run: as §4
Rattus norvegicus = experiment: Anticonvulsant activity in Sprague-Dawley rat assessed as protection against maximal electroshock-induced seizure at 30 mg/kg, po; assay type: functional
Mus musculus [20] = experiment: Neurotoxicity in CF1 albino mouse at 3 mg/kg, ip after 0.5 hrs by rotarod test; assay type: toxicity, organism-based; conditions: in vivo; how it was run: as §1
Mus musculus [21] = experiment: Neurotoxicity in CF1 albino mouse assessed as death at 300 mg/kg, ip after 0.5 hrs by rotarod test; assay type: toxicity, organism-based; conditions: in vivo; how it was run: as §5
Mus musculus [22] = experiment: Anticonvulsant activity in CF1 albino mouse assessed as protection against 6 Hz-psychomotor-induced seizure at 50 mg/kg, ip after 1 hr; assay type: functional, organism-based; how it was run: as §3
Mus musculus [23] = experiment: Anticonvulsant activity in CF1 albino mouse assessed as protection against maximal electroshock-induced seizure at 10 mg/kg, ip after 0.5 hrs; assay type: functional, organism-based; how it was run: as §2
Mus musculus [24] = experiment: Anticonvulsant activity in CF1 albino mouse assessed as protection against subcutaneous pentetrazole-induced seizure at 100 mg/kg, ip after 0.5 hrs; assay type: functional, organism-based; how it was run: as §4
Mus musculus [25] = experiment: Anticonvulsant activity in CF1 albino mouse assessed as protection against 6 Hz-psychomotor-induced seizure at 50 mg/kg, ip after 2 hrs; assay type: functional, organism-based; how it was run: as §3
[26] = Antiproliferative activity against human IMR32 cells assessed as cell viability after 48 hrs by formazan EZ4U dye based assay; conditions: IMR-32, 48 h
How it was run: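 HEK-293 (1.5 × 10⁴/well) or IMR-32 (2 × 10⁴/well) cells in DMEM with 10% FBS, 37 °C, 5% CO₂, grown 24 h to about 60% confluence; compounds 0.01–250 µM final, DMSO at most 1%, 48 h.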

Mus musculus [27] = experiment: Anticonvulsant activity in ip dosed CF1 albino mouse assessed as protection against subcutaneous pentetrazole-induced seizure after 0.25 hrs; assay type: functional; how it was run: as §4
Mus musculus [28] = experiment: Anticonvulsant activity in ip dosed CF1 albino mouse assessed as protection against maximal electroshock-induced seizure after 0.25 hrs; assay type: functional; how it was run: as §2

SMILES | Activity (Mus musculus [1]) | Activity (Mus musculus [2]) | Activity (Mus musculus [4]) | Activity (Mus musculus [6]) | Activity (Mus musculus [9]) | Activity (Mus musculus [10]) | Activity (Mus musculus [11]) | Activity (Mus musculus [12]) | Activity (Mus musculus [13]) | Activity (Mus musculus [14]) | Activity (Mus musculus [15]) | Activity (Mus musculus [16]) | Ki (Histamine H3 receptor) [nM] | Activity (Mus musculus [18]) | Activity (Mus musculus [19]) | Activity (Rattus norvegicus) | Activity (Mus musculus [20]) | Activity (Mus musculus [21]) | Activity (Mus musculus [23]) | Activity (Mus musculus [24]) | also measured
Clc1cccc(OCCCCCCN2CCCCC2)c1.O=C(O)C(=O)O | Non-toxic | Non-toxic | inactive | Active | Non-toxic | Non-toxic | inactive | Active | inactive | inactive | Active | Non-toxic | 255 | Toxic | inactive | 25% | Non-toxic | Toxic | inactive | inactive | Activity (Mus musculus [3]): Non-toxic; Activity (Mus musculus [5]): Non-toxic; Activity (Mus musculus [7]): Non-toxic; Activity (Mus musculus [8]): inactive; Activity (Mus musculus [17]): inactive; Activity (Mus musculus [22]): inactive; Activity (Mus musculus [25]): inactive
Clc1cccc(OCCCCCCCN2CCCCCC2)c1.O=C(O)C(=O)O | Non-toxic | Non-toxic | inactive | inactive | Non-toxic | Non-toxic | inactive | inactive | inactive | – | Active | – | > 150000 | – | inactive | – | – | – | – | – | –
COc1cccc2c1C(=O)c1c(O)c3c(c(O)c1C2=O)C[C@@](O)(C(=O)CO)C[C@@H]3O[C@H]1C[C@H](N)[C@H](O)[C@H](C)O1 [DOXORUBICIN] | – | – | – | – | – | – | – | – | – | – | – | – | – | – | – | – | – | – | – | – | IC50 [26]: 5.1 nM
Clc1ccc(OCCCCCN2CCCCC2)cc1.O=C(O)C(=O)O | Non-toxic | Non-toxic | inactive | – | Non-toxic | Non-toxic | inactive | Active | inactive | inactive | Active | Non-toxic | 427 | Toxic | inactive | inactive | Non-toxic | Toxic | inactive | inactive | –
CCC1(c2ccccc2)C(=O)NC(=O)NC1=O [PHENOBARBITAL] | – | – | – | – | – | – | – | – | – | – | – | – | – | – | – | – | – | – | – | – | ED50 (Mus musculus [27]): 13.2 mg/kg; ED50 (Mus musculus [28]): 21.8 mg/kg
